# In ChEMBL document CHEMBL1817651, “Neuroprotective effects of linarin through activation of the PI3K/Akt pathway in amyloid-β-induced neuronal cell death” (2011):
# Active and inactive are the calls of the source. The rule behind the calls is not given here.
# Columns and labels:
# PC-12 [1] = test: Cytoprotective activity in amyloid beta-induced apoptosis in rat PC12 cells at 10 uM administered 1 hr prior to amyloid beta challenge measured after 24 hrs by using Annexin V/PI staining based flow cytometric analysis; assay type: functional
# Summary of the method: (§1)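 Cells were stained with Annexin V-FITC/PI for 15 min in the dark at room temperature and analysed by flow cytometry. Annexin+/PI− cells were scored early apoptotic and double-positive cells late apoptotic. Mean ± SD of triplicate independent experiments.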
# PC-12 [2] = test: Neuroprotective activity in amyloid beta-induced cytotoxicity in rat PC12 cells assessed as cell viability pretreated 1 hrs prior to amyloid beta challenge measured after 24 hrs by MTT assay; assay type: functional, cell-based
# Summary of the method: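 PC12 cells at 0.5 × 10^4 per well, serum-starved 12 h, then pretreated 1 h with 0.1, 1.0 or 10 µM. Viability was read by MTT (5 mg/ml, 4 h, 37 °C), with formazan dissolved in DMSO and A570 measured. Mean ± SD of triplicate experiments.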
# [3] = molecular target: T1, Acetylcholinesterase (Rattus norvegicus) (UniProt P37136); test: Inhibition of AChE activity in amyloid beta25-35-induced rat PC12 cells at 0.1 to 10 uM, 1 hrs prior to induction after 24 hrs by Ellman assay; assay type: cell-based; conditions: PC-12
# T1 sequence (whole entry): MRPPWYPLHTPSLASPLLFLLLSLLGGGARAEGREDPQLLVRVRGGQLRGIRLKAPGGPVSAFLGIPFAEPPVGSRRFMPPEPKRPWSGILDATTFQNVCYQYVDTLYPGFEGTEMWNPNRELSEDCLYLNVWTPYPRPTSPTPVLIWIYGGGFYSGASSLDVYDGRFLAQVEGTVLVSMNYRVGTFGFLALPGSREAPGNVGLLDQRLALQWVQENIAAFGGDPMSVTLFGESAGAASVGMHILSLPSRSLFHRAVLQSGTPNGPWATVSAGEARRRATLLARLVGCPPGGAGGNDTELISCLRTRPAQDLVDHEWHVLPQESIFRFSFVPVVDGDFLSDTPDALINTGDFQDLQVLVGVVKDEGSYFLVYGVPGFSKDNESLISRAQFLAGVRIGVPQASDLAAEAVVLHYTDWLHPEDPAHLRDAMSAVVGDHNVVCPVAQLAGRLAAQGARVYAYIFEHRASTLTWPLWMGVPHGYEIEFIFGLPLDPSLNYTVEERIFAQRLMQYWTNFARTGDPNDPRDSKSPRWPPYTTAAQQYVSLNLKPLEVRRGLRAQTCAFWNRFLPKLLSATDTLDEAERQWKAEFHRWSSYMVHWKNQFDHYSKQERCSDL
# Summary of the method: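 Rat PC12 cells in DMEM/10% FBS, serum-starved 12 h, were pretreated 1 h, then exposed 24 h to 30 µM Aβ25-35 (1 mM in water, pre-aggregated 72 h at 37 °C). Lysates were made in high ionic strength buffer (1 M NaCl, Triton X-100, EDTA) and spun 12,000 rpm 20 min at 4 °C. AChE activity in the supernatant was read by Ellman method; three independent experiments.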
# PC-12 [4] = test: Cytoprotective activity in amyloid beta-induced apoptosis in rat PC12 cells at 0.1 uM administered 1 hr prior to amyloid beta challenge measured after 24 hrs by using Annexin V/PI staining based flow cytometric analysis; assay type: functional; summary of the method: as §1
# PC-12 [5] = test: Cytoprotective activity in amyloid beta-induced apoptosis in rat PC12 cells at 1 uM administered 1 hr prior to amyloid beta challenge measured after 24 hrs by using Annexin V/PI staining based flow cytometric analysis; assay type: functional; summary of the method: as §1
# PC-12 [6] = test: Cytoprotective activity in amyloid beta-induced apoptosis in rat PC12 cells administered 1 hr prior to amyloid beta challenge measured after 24 hrs by using Annexin V/PI staining based flow cytometric analysis; assay type: functional, cell-based; summary of the method: as §1
# PC-12 [7] = test: Inhibition of amyloid beta-induced mitochondrial dysfunction in rat PC12 cells at 0.1 to 10 uM administered 1 hr prior to amyloid beta challenge measured after 24 hrs using JC1 fluorescent dye based flow cytometeric analysis; assay type: functional, cell-based
# Summary of the method: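 Cells were loaded with JC-1 for 20 min at 37 °C, pelleted at 600g, resuspended in PBS and analysed by flow cytometry on FL1 (525 nm) and FL2 (575 nm). Membrane potential was expressed as the green/red fluorescence ratio. Mean ± SD, triplicate.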
# PC-12 [8] = test: Inhibition of amyloid beta-induced apoptosis in rat PC12 cells assessed as decrease in caspase-3 dependent cleavage of Ac-DEVD-pNA administered 1 hr prior to amyloid beta challenge measured after 24 hrs by spectrophotometric analysis; assay type: functional, cell-based
# Summary of the method: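 Released pNA was read at 405 nm. Activity was normalised to protein and expressed as fold over control cells. Mean ± SD of triplicate experiments.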
# PC-12 [9] = test: Neuroprotective effect against amyloid beta-induced apoptosis in rat PC12 cells assessed as upregulation of PI3K-mediated Akt phosphorylation administered 1 hr prior to amyloid beta challenge measured after 24 hrs by Western blotting; assay type: functional, cell-based
# Summary of the method: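 Lysate protein (20 or 30 µg) was run on 12% SDS-PAGE and blotted to nitrocellulose. Blots were probed for p-Akt Ser473 and total Akt (1:1000), with β-actin or GAPDH as loading control, and detected by ECL. Densitometry, mean ± SD, triplicate.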
# [10] = molecular target: RAC-alpha serine/threonine-protein kinase (Rattus norvegicus) (UniProt P47196); test: Induction of PIK3-mediated Akt phosphorylation in amyloid beta-induced rat PC12 cells at 10 uM, treated 1 hrs prior to amyloid beta challenge measured after 24 hrs by Western blotting in presence of PI3K inhibitor LY294002 before compound addition; assay type: cell-based; conditions: PC-12
# Chain of RAC-alpha serine/threonine-protein kinase (Rattus norvegicus) (P47196 whole entry): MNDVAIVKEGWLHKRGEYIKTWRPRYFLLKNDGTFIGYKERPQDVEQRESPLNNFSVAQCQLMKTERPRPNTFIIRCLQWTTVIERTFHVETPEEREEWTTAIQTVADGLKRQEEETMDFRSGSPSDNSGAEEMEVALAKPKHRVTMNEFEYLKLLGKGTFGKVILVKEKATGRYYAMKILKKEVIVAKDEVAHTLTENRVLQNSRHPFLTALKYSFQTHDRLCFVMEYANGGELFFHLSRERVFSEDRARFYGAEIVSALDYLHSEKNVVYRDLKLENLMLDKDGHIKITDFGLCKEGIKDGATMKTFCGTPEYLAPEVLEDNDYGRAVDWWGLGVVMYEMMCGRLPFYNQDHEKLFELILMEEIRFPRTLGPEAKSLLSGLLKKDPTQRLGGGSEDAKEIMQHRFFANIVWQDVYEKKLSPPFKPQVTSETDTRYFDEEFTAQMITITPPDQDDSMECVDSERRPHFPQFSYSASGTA
# Summary of the method: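 Lysates (20 or 30 µg) were run on 12% SDS-PAGE and immunoblotted for p-Akt and total Akt (1:1000) with ECL detection. Densitometry, mean ± SD of triplicate experiments.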
# [11] = molecular target: Glycogen synthase kinase-3 beta (Rattus norvegicus) (UniProt P18266); test: Increase in GSK3 beta phosphorylation at Ser9 in amyloid beta-induced rat PC12 cells at 0.1 to 10 uM administered 1 hrs prior to amyloid beta challenge measured after 24 hrs by Western blotting; assay type: cell-based; conditions: PC-12
# Chain of Glycogen synthase kinase-3 beta (Rattus norvegicus) (P18266 whole entry, looked up): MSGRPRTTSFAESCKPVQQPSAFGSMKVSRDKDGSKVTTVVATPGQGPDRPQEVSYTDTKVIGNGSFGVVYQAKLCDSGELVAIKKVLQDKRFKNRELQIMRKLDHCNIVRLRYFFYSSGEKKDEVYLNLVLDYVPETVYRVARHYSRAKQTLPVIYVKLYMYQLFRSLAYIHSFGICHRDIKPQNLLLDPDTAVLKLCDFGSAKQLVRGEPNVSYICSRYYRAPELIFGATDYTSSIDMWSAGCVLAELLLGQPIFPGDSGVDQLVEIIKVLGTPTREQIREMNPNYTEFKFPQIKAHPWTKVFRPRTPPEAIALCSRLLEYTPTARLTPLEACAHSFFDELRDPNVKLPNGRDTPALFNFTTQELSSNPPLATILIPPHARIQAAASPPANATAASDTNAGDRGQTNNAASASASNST
# Summary of the method: (§2)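 Lysates (20 or 30 µg) were run on 12% SDS-PAGE and immunoblotted for pSer9 GSK-3β and total GSK-3β (1:1000), with β-actin or GAPDH as loading control. Blots shown represent three independent experiments.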
# [12] = molecular target: Glycogen synthase kinase-3 beta (Rattus norvegicus) (UniProt P18266); test: Increase in GSK3 beta phosphorylation at Ser9 in amyloid beta-induced rat PC12 cells at 0.1 to 10 uM administered 1 hrs prior to amyloid beta challenge measured after 24 hrs by Western blotting pretreated with PI3K inhibitor LY294002 before compound addition; assay type: cell-based; conditions: PC-12; summary of the method: as §2
# PC-12 [13] = test: Neuroprotective activity in amyloid beta-induced rat PC12 cells assessed as increase of Bcl-2 expression at 0.1 to 10 uM administered 1 hrs prior to amyloid beta challenge measured after 24 hrs by Western blotting; assay type: functional, cell-based
# Summary of the method: (§3)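 Lysates (20 or 30 µg) were separated on 12% gels, blotted and probed with anti-Bcl-2 (1:200), with β-actin or GAPDH as loading control. Detection was by ECL.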
# PC-12 [14] = test: Neuroprotective effect against amyloid beta-induced rat PC12 cells assessed as increase of Bcl-2 expression at 0.1 to 10 uM administered 1 hrs prior to amyloid beta challenge measured after 24 hrs by Western blotting pretreated with PI3K inhibitor LY294002 before compound addition; assay type: functional, cell-based; summary of the method: as §3
compound,measurement,setting,value
COc1ccc(-c2cc(=O)c3c(O)cc(O[C@@H]4O[C@H](CO[C@@H]5O[C@@H](C)[C@H](O)[C@@H](O)[C@H]5O)[C@@H](O)[C@H](O)[C@H]4O)cc3o2)cc1 [ACACIIN],Activity,PC-12 [1],7.32%
same,Activity,PC-12 [2],Dose-dependent effect
same,inhibition,[3],Active
same,Activity,PC-12 [4],20.52%
same,Activity,PC-12 [5],11.57%
same,Activity,PC-12 [6],Dose-dependent effect
same,inhibition,PC-12 [7],Active
same,inhibition,PC-12 [8],Dose-dependent effect
same,Activity,PC-12 [9],Active
same,Activity,[10],inactive
same,Activity,[11],Active
same,Activity,[12],inactive
same,Activity,PC-12 [13],Active
same,Activity,PC-12 [14],inactive
